Most compounds without a hit are left out; they make up all but 4% or so of the library.
Mdm2 ligase inh: MDM2-luciferase reporter signal enhancers, primary screen, MDM2 E3 ligase inhibitor project, cell-based, luminescence, 1536-well; signal enhancement, % at 5 µM; cell-based MDM2 ubiquitination luciferase reporter, 2 h; 0 = plate control, 100 = twice control, blank-subtracted; 210,000 tested, 0.11% active; AID 1230, 2008; E3 ubiquitin-protein ligase Mdm2 (Homo sapiens), Q00987;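 active means signal enhancement of 30% or more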;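 further: luminescence tracks abundance of the self-degrading MDM2-luciferase fusion protein; higher signal means inhibition of MDM2 E3 ligase activity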
Target sequence (Q00987 whole entry, looked up, the tested form may be a part): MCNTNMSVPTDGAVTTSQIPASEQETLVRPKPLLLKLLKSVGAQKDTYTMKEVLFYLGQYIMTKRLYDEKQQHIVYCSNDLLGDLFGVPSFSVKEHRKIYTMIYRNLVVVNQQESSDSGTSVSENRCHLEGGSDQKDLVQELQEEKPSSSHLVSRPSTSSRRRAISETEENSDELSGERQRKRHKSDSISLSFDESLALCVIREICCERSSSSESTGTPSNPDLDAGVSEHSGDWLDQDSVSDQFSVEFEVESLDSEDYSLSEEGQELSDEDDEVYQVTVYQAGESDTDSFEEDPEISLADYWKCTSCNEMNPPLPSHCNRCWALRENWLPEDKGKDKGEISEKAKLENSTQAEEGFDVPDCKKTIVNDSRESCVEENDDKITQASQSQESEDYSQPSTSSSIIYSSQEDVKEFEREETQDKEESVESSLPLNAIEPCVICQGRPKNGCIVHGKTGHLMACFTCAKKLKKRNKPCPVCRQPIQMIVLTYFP
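Assay system: stable mammalian line carrying autodegrading MDM2–luciferase fusion reporter; amount: 2000 cells seeded into each well; buffer or medium: DMEM; benchmarks: plate control and blank wells; signal: luciferase luminescence; timing: 2 h compound exposure at 37 °C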
Hsp70 activator: Hsp70 transcriptional activators, primary screen, cell-based, HeLa, Hsp70 promoter luciferase, luminescence, 10 µM. HeLa Hsp70 promoter luciferase reporter; scaled: vehicle 0, proteasome-inhibitor control 100%. activation, % at 10 µM. 200,000 tested, 0.04% active. AID 1203, 2008;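 active means activation above the mean across all tested compounds plus 3 SD, cutoff set per campaign, cut at about 5.5% in these data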;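 further: 100% = MG132 at 30 µM as the positive control and 0% = DMSO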
CHOP inh: inhibitors of CHOP promoter induction, primary screen, cell-based, unfolded protein response, luciferase reporter; CHO-K1 CHOP-promoter luciferase, tunicamycin-induced, 15-18 h; inhibition, % at 10 µM; 220,000 tested, 3.8% active; AID 2732, 2010;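 active means compounds that reduced the stress-induced luciferase reporter signal by more than about 70% of percent inhibition, limit read from the data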;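 further: 0% = tunicamycin plus vehicle and 100% = wells without tunicamycin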
S1P3 antagonist: S1P3 receptor antagonists, primary screen, cell-based | Sphingosine 1-phosphate receptor 3 (Homo sapiens), Q99500 | CHO S1P3 NFAT-BLA reporter, FRET fluorescence, antagonist mode | inhibition, % at 4.98 µM | 170,000 tested, 0.27% active | AID 485, 2006;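 active means inhibition above the plate cutoff, the mean inhibition of test wells on that plate plus 3 SD, cut at about 28% in these data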;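 further: cells challenged with S1P at its EC80 of 0.8 µM; blue over green emission ratio from cleaved BLA substrate after 4 h stimulation; 0% = S1P-stimulated wells and 100% = unstimulated DMSO-only wells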
Numbers without * were called inactive; . = not tested or not shown.

SMILES | Mdm2 ligase inh | Hsp70 activator | CHOP inh | S1P3 antagonist
ClC1=C(Cl)C(Cl)=C(Cl)C1=C/C=C/c1ccccc1 | 26 | . | 95* | 1
N#CC(Sc1ccccn1)c1ccc(Cl)cc1Cl (stereo unspecified) | 13 | 0 | 74* | -17
O=C(CCc1nc(-c2ccccc2Cl)no1)NCc1ccco1 | 3 | 0 | 16 | 1
Cc1cc(=O)[nH]c(S/C=C/c2ccccc2)n1 | -17 | 0 | -10 | -24
Oc1cccc(C=NCc2ccccc2)c1O | -8 | 0 | 16 | 3
S=C(NCCCc1ccccc1)Nc1ccc(Cl)cc1 | -15 | 0 | 77* | -6
COc1ccc(/C=C/C(=O)c2cc(F)ccc2OC(=O)c2ccccc2)cc1OC | . | 5 | . | .
CCN(CC)C(=O)N1c2ccccc2CC(N(CC)CC)c2ccccc21 (stereo unspecified) | 6 | 0 | 85* | 3
O=c1c2ccccc2nc(SCc2ccccc2Cl)n1Cc1ccccc1 | -5 | 0 | 0 | .
O=c1[nH]c(NCc2ccccc2)nc2c1CCC2 | 10 | 0 | 10 | -5
O=c1c2ccccc2[nH]c(=S)n1CCCN1CCN(C2CCCCC2)CC1 | 2 | 0 | 23 | 70*
Cc1ccccc1-c1noc(-c2ccc(Cl)cc2)n1 | -32 | 0 | -32 | .
CCOC(=O)c1ccc(NC(=O)Nc2ccc3c4c(cccc24)C(=O)N3CC)cc1 | -11 | 0 | 83* | -44
COc1ccc(-c2cnnc(N/N=C/c3ccc(O)cc3)n2)cc1 | -17 | 0 | 81* | 11
CCN(CC)c1ccc(NC(=O)C2CCCN(S(=O)(=O)c3cccnc3)C2)c(C)c1 (stereo unspecified) | -7 | 0 | 5 | -24
CCc1nnc(NC(=O)Cn2nc(-c3ccc(OC)c(OC)c3)ccc2=O)s1 | -8 | 0 | -9 | .
Cc1ccc2c(c1)C(=O)c1ccccc1CS2=O (stereo unspecified) | 2 | 0 | 23 | 0
Cc1ccccc1OCc1nc2ccccc2c(=O)n1/N=C/c1cn[nH]c1-c1ccccc1 | -31 | 0 | 85* | 0
O=c1cc(O)c2c(=O)n(C3CCCCC3)c3ccccc3c2o1 | -1 | 0 | 72* | .
CN1CCN(CC(O)c2ccccc2)CC1 (stereo unspecified) | -9 | 0 | 80* | .
CC(C)NC(=O)CC1C(=O)N(Cc2ccccc2)C(C)c2nc3ccccc3n21 (stereo unspecified) | 21 | 0 | 0 | -6
CCOc1ccc(/C=N/Nc2ccccn2)cc1OC | -16 | 0 | -2 | -9
Cc1cc(C)c(C)c(OCCCCn2cnc3ccccc3c2=O)c1 | -5 | 0 | 91* | .
CS(=O)(=O)N(CC(=O)Nc1cccc(Cl)c1)c1ccccc1Cl | 10 | 0 | 59 | .
CC(C)OC(=O)c1sc2nc(-c3ccccc3)ccc2c1N | 3 | 0 | 83* | .
SMILES | Mdm2 ligase inh | Hsp70 activator | CHOP inh | S1P3 antagonist
CN(CCc1ccccn1)S(=O)(=O)c1ccc(F)cc1 | -14 | 0 | 9 | -10
Cc1ccsc1/C=N/NC(=O)Cn1cnc2ccccc21 | -4 | 0 | 11 | -11
CCOC(=O)c1c(NC(=O)COC)sc2c1CCCC2 | 11 | 0 | 86* | -9
N/C(=N/OC(=O)c1ccccc1Cl)c1ncc([N+](=O)[O-])s1 | -6 | . | -37 | 10
CCOC(=O)n1c(=O)n(Cc2ccc(Cl)c(Cl)c2)c2ccccc21 | -7 | 0 | 81* | .
Cc1ccc2nc(N3C(=O)C(O)=C(C(=O)c4ccco4)C3c3cccs3)sc2c1 (stereo unspecified) | -3 | 1 | 94* | .
Cc1ccc(C2C3C(=O)N(c4ccc(C)cc4)C(=O)C3N3CCCN23)cc1 (stereo unspecified) | -2 | . | -2 | -4
CCOC(=O)c1c(NC(=S)N2CCN(C)CC2)sc2c1CCN(C(=O)OCC)C2 | -3 | . | -4 | -6
O=C(Nc1ccc(OCC(F)(F)C(F)F)c(C(F)(F)F)c1)c1ccccc1 | . | 0 | . | .
O=C1Nc2ccc(S(=O)(=O)N3CCCC3)c3cccc1c23 | 0 | 0 | 6 | .
Nc1cccc2c1C(=O)N(c1ccccc1)C2=O | . | . | . | 93*
CC(C)(C)c1ccc(OCC(=O)NCc2ccco2)c(Br)c1 | -4 | 0 | 81* | -30
O=C(CNc1ccc(F)cc1)N/N=C1\CCCc2ccccc21 | 4 | 0 | 71* | -1
O=C1/C(=C/N(C(=O)c2ccco2)c2ccc(Cl)cc2)Sc2ccccc21 | -55 | 0 | 88* | 15
CCOC(=O)C1CCCN(S(=O)(=O)c2ccc(C)cc2)C1 (stereo unspecified) | -9 | 0 | 11 | 10
Cc1cc(C)cc(NC(=O)N2CCC(c3nc4ccccc4o3)CC2)c1 | -5 | 0 | 74* | -20
CCOc1ccc(-c2[nH]ncc2-c2csc(C)n2)c(O)c1 | -11 | 0 | 10 | -11
Cn1c(SCC(=O)Nc2cccc(F)c2)nnc1-c1cc2ccccc2o1 | -6 | 0 | 74* | 1
CN1CC(c2ccc(Cl)c(Cl)c2)[C@@]2(COc3ccccc3C2=O)[C@@]12C(=O)Nc1ccccc12 (stereo partly specified) | -5 | 0 | 74* | .
COc1cc(NC(=O)Cn2nc(C(F)(F)F)c(Br)c2C)cc([N+](=O)[O-])c1 | -1 | 0 | 94* | -6
COc1ccc(/C=N/NC(=O)Nc2cccc3nsnc23)cc1OC | -15 | 0 | 83* | -4
CCOC(=O)C1CCCc2c1[nH]c1c(C(=O)O)cccc21 (stereo unspecified) | -5 | 0 | -19 | 12
COc1ccc(-c2nsc3c(N4CCCC4)ncnc23)cc1 | -89 | 0 | 90* | -4
COc1ccc(-c2cc(-c3ccccc3)nc(SCC(=O)Nc3ncc(C)s3)c2C#N)cc1 | 6 | 0 | 36 | 13
O=C(Nc1ccc(N2CCCC2)cc1)C(c1ccccc1)c1ccccc1 | -7 | 0 | 35 | .
SMILES | Mdm2 ligase inh | Hsp70 activator | CHOP inh | S1P3 antagonist
COc1cc(NC(=O)c2ccco2)ccc1NC(=O)C(C)C | -11 | 0 | 80* | .
Cc1cc(NC(=O)c2ccccc2F)n(-c2nc3ccccc3[nH]2)n1 | -4 | 0 | -23 | 0
CCN1CCN(Cc2ccc(NC(=O)c3cc(NC(=O)c4cc(-c5ccc(OC)cc5)n[nH]4)cc(OC)c3)cc2C(F)(F)F)CC1 | 2 | . | 87* | .
C=CCOc1ccc(S(C)(=O)=O)cc1 | . | . | -1 | -6
O=C1CCCCCCC1Sc1ccccc1[N+](=O)[O-] (stereo unspecified) | -4 | 0 | 83* | .
COc1cc(OC)c2ccc(=O)oc2c1C(CCN1CCN(c2ccccc2)CC1)c1ccc(N(C)C)cc1 (stereo unspecified) | 26 | . | -12 | .
CCOC(=O)C1CCN(C(=O)Nc2ccc(OC(F)(F)F)cc2)CC1 | -11 | . | 6 | -8

Bioassay records deposited in PubChem BioAssay by several laboratories.
